A word on the IC50: it is the midpoint of a concentration-inhibition curve.

Assay [1] has as its system Candida albicans. The experiment in a line: Antifungal activity against Candida albicans SC5314 infected in HeLa cells at 20 uM after 5 days by fluorescein diacetate assay. Format: functional, organism-based. In outline: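 Primary HTS: HeLa cells co-incubated with C. albicans plus a single compound at ~20 μM for 5 days. Viability checked microscopically at 18 h and quantified at day 5 by fluorescein diacetate fluorescence. Wells also scanned visually for yeast growth. Hit criterion: >40% signal relative to the uninfected untreated HeLa (~100%) and infected untreated HeLa (~0%) controls.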

Assay [2] relates to Candida albicans. In words: Antifungal activity against Candida albicans SC5314 infected in HeLa cells after 5 days by fluorescein diacetate assay. The conditions noted are these: Candida albicans, SC5314, HeLa, 120 h; read-out: IC50. It is filed as functional, organism-based. In outline:
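HeLa cells co-incubated with C. albicans and compound for 5 days. Dose–response from resynthesized compounds. Host-cell viability checked microscopically at 18 h, then quantified at day 5 by fluorescein diacetate conversion to a fluorophore by live cells. Wells also inspected visually for yeast growth. Controls: untreated uninfected HeLa (~100%) and untreated infected HeLa (~0%). IC50 derived from infected cells; CC50 as half-maximal cytotoxic concentration.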

Activity calls are given as the source filed them.

`CC(C)[C@H](N)c1nc2ccccc2n1Cc1ccc(Cl)cc1`: in the assay with Candida albicans [1], the inhibition entry is “inactive”. Still for that read-out and setting: next, `Cc1cccc(Cn2c(C(C)(C)N)nc3cc(C(F)(F)F)ccc32)c1`: “inactive”; `COc1cccc(Cn2c([C@@H](N)CC(C)C)nc3cc(C(F)(F)F)ccc32)c1`: “inactive”. Same read-out and setting: next, `C[C@H](N)c1nc2ccccc2n1Cc1cccc(F)c1`: “inactive”; `CCC(C)[C@H](N)c1nc2cc(Cl)c(Cl)cc2n1Cc1cccc(F)c1` (some centres not stated): “inactive”. Still for that read-out and setting: next, `CCC(C)[C@H](N)c1nc2ccccc2n1Cc1cccc(C)c1` (some centres not stated): “inactive”. Take `CCC(C)[C@H](N)c1nc2cc(Cl)c(Cl)cc2n1Cc1cccc(Cl)c1` (some centres not stated): in the assay on Candida albicans [1], the inhibition result was “inactive”. As for `CC(C)C[C@H](N)c1nc2cc(Cl)c(Cl)cc2n1Cc1cccc(F)c1`, the inhibition result with Candida albicans [1] is “inactive”. Same read-out and setting: next, `COc1cccc(Cn2c(C(C)(C)N)nc3cc(Cl)c(Cl)cc32)c1`: “inactive”; `C[C@H](N)c1nc2cc(C(F)(F)F)ccc2n1Cc1ccc(Cl)cc1`: “inactive”; `CCC(C)[C@H](N)c1nc2cc(C(F)(F)F)ccc2n1Cc1ccc(Cl)cc1` (some centres not stated): “inactive”. Same read-out and setting: next, `CCC[C@H](N)c1nc2cc(C(F)(F)F)ccc2n1Cc1cccc(Cl)c1`: “inactive”. Still for that read-out and setting: the same measure for `COc1cccc(Cn2c(C(C)(C)N)nc3cc(C(F)(F)F)ccc32)c1`: “inactive”; for `CC(C)(N)c1nc2cc(Cl)c(Cl)cc2n1Cc1ccc(Cl)cc1`: “inactive”; for `COc1cccc(Cn2c([C@@H](N)C(C)C)nc3cc(Cl)c(Cl)cc32)c1`: “inactive”.

Consider `CCC[C@H](N)c1nc2cc(Cl)c(Cl)cc2n1Cc1cccc(Cl)c1`, for which the inhibition result in the assay with Candida albicans [1] is “inactive”.

With `CCC[C@H](N)c1nc2cc(C(F)(F)F)ccc2n1Cc1cccc(F)c1`, the inhibition entry in the assay with Candida albicans [1] was “inactive”. For the compound `CCC[C@H](N)c1nc2cc(C(F)(F)F)ccc2n1Cc1ccc(Cl)cc1`, in the assay with Candida albicans [1], the inhibition entry was “inactive”. Consider `COc1cccc(Cn2c([C@@H](N)CC(C)C)nc3cc(Cl)c(Cl)cc32)c1`, for which the inhibition entry with Candida albicans [1] is “inactive”.

Take `CC(C)(N)c1nc2ccccc2n1Cc1cccc(Cl)c1`: the inhibition entry in the assay with Candida albicans [1] was “inactive”. Same read-out and setting: the same measure for `CCC[C@H](N)c1nc2cc(Cl)c(Cl)cc2n1Cc1cccc(C)c1`: “inactive”.

For the compound `Cc1cccc(Cn2c([C@@H](N)C(C)C)nc3cc(C(F)(F)F)ccc32)c1`, the inhibition entry in the assay on Candida albicans [1] is “inactive”. On to `COc1cccc(Cn2c(C(C)(C)N)nc3ccccc32)c1`, for which the inhibition entry with Candida albicans [1] is “inactive”. On the same count and under the same terms, next, `Cc1cccc(Cn2c([C@@H](N)CC(C)C)nc3cc(Cl)c(Cl)cc32)c1`: “inactive”.

In the case of `CC(C)[C@H](N)c1nc2cc(Cl)c(Cl)cc2n1Cc1ccc(Cl)cc1`, in the assay on Candida albicans [1], the inhibition result is “inactive”. As for `CC(C)[C@H](N)c1nc2cc(Cl)c(Cl)cc2n1Cc1cccc(Cl)c1`, in the assay on Candida albicans [1], the inhibition entry is “inactive”. Same read-out and setting: the same measure for `CC(C)(N)c1nc2cc(C(F)(F)F)ccc2n1Cc1cccc(F)c1`: “inactive”; for `CC(C)(N)c1nc2cc(Cl)c(Cl)cc2n1Cc1cccc(Cl)c1`: “inactive”.

As to `CCC[C@H](N)c1nc2ccccc2n1Cc1cccc(F)c1`, the inhibition result in the assay on Candida albicans [1] was “inactive”. On the same count and under the same terms, the same measure for `Cc1cccc(Cn2c(C(C)(C)N)nc3cc(Cl)c(Cl)cc32)c1`: “inactive”; for `CCC(C)[C@H](N)c1nc2ccccc2n1Cc1cccc(OC)c1` (some centres not stated): “inactive”; for `CC(C)C[C@H](N)c1nc2cc(C(F)(F)F)ccc2n1Cc1ccc(Cl)cc1`: “inactive”. For the compound `CCC(C)[C@H](N)c1nc2cc(C(F)(F)F)ccc2n1Cc1cccc(F)c1` (some centres not stated), in the assay with Candida albicans [1], the inhibition result is “inactive”.

Take `CC(C)C[C@H](N)c1nc2cc(Cl)c(Cl)cc2n1Cc1cccc(Cl)c1`: the inhibition entry in the assay on Candida albicans [1] was “inactive”. In the case of `COc1cccc(Cn2c([C@H](C)N)nc3cc(C(F)(F)F)ccc32)c1`, in the assay on Candida albicans [1], the inhibition result was “inactive”. `C[C@H](N)c1nc2ccccc2n1Cc1ccc(Cl)cc1`: in the assay with Candida albicans [1], the inhibition entry was “inactive”. For `Cc1cccc(Cn2c([C@@H](N)CC(C)C)nc3cc(C(F)(F)F)ccc32)c1`, the inhibition entry with Candida albicans [1] was “inactive”. With `C[C@@H]1[C@H](O)[C@@H](C)/C=C/C=C/C=C/C=C/C=C/C=C/C=C/[C@H](O[C@@H]2O[C@H](C)[C@@H](O)[C@H](N)[C@@H]2O)C[C@@H]2O[C@](O)(C[C@@H](O)C[C@@H](O)[C@H](O)CC[C@@H](O)C[C@@H](O)CC(=O)O[C@H]1C)C[C@H](O)[C@H]2C(=O)O` [AMPHOTERICIN B], the IC50 with Candida albicans [2] was found to be 500 nM. Consider `C[C@H](N)c1nc2cc(C(F)(F)F)ccc2n1Cc1cccc(Cl)c1`, for which the inhibition result in the assay with Candida albicans [1] was “inactive”. As to `Cc1cccc(Cn2c([C@H](C)N)nc3cc(C(F)(F)F)ccc32)c1`, in the assay with Candida albicans [1], the inhibition entry is “inactive”.

As to `COc1cccc(Cn2c([C@H](C)N)nc3ccccc32)c1`, in the assay on Candida albicans [1], the inhibition result was “inactive”.

As for `Cc1cccc(Cn2c([C@@H](N)C(C)C)nc3cc(Cl)c(Cl)cc32)c1`, in the assay with Candida albicans [1], the inhibition entry is “inactive”.

On to `CC(C)[C@H](N)c1nc2cc(C(F)(F)F)ccc2n1Cc1ccc(Cl)cc1`, for which the inhibition entry in the assay with Candida albicans [1] was “inactive”.

For `C[C@H](N)c1nc2cc(Cl)c(Cl)cc2n1Cc1cccc(Cl)c1`, in the assay on Candida albicans [1], the inhibition entry was “inactive”. Same read-out and setting: next, `CC(C)[C@H](N)c1nc2cc(C(F)(F)F)ccc2n1Cc1cccc(Cl)c1`: “inactive”; `COc1cccc(Cn2c([C@H](C)N)nc3cc(Cl)c(Cl)cc32)c1`: “inactive”; `CCC[C@H](N)c1nc2ccccc2n1Cc1cccc(OC)c1`: “inactive”. The same measure, in the same setting: next, `Cc1cccc(Cn2c([C@@H](N)CC(C)C)nc3ccccc32)c1`: “inactive”. Regarding `CCC(C)[C@H](N)c1nc2ccccc2n1Cc1cccc(Cl)c1` (some centres not stated), the inhibition result in the assay with Candida albicans [1] was “inactive”. Regarding `CC(C)[C@H](N)c1nc2cc(C(F)(F)F)ccc2n1Cc1cccc(F)c1`, the inhibition entry with Candida albicans [1] is “inactive”.

Regarding `C[C@H](N)c1nc2cc(Cl)c(Cl)cc2n1Cc1cccc(F)c1`, the inhibition result with Candida albicans [1] is “inactive”. Consider `Cc1cccc(Cn2c([C@H](C)N)nc3cc(Cl)c(Cl)cc32)c1`, for which the inhibition result in the assay on Candida albicans [1] was “inactive”.

With `CCC(C)[C@H](N)c1nc2cc(C(F)(F)F)ccc2n1Cc1cccc(C)c1` (some centres not stated), in the assay on Candida albicans [1], the inhibition result was “inactive”. Same read-out and setting: next, `CCC(C)[C@H](N)c1nc2cc(C(F)(F)F)ccc2n1Cc1cccc(Cl)c1` (some centres not stated): “inactive”; `C[C@H](N)c1nc2cc(C(F)(F)F)ccc2n1Cc1cccc(F)c1`: “inactive”; `CCC[C@H](N)c1nc2cc(C(F)(F)F)ccc2n1Cc1cccc(C)c1`: “inactive”.

In the case of `CCC(C)[C@H](N)c1nc2ccccc2n1Cc1cccc(F)c1` (some centres not stated), the inhibition entry in the assay with Candida albicans [1] was “inactive”. In the case of `CCC[C@H](N)c1nc2cc(Cl)c(Cl)cc2n1Cc1ccc(Cl)cc1`, the inhibition entry with Candida albicans [1] is “inactive”. Still for that read-out and setting: the same measure for `CCC(C)[C@H](N)c1nc2ccccc2n1Cc1ccc(Cl)cc1` (some centres not stated): “inactive”; for `CCC[C@H](N)c1nc2ccccc2n1Cc1cccc(Cl)c1`: “inactive”; for `COc1cccc(Cn2c([C@@H](N)C(C)C)nc3cc(C(F)(F)F)ccc32)c1`: “inactive”. Same read-out and setting: next, `CC(C)C[C@H](N)c1nc2ccccc2n1Cc1cccc(F)c1`: “inactive”; `CC(C)(N)c1nc2cc(Cl)c(Cl)cc2n1Cc1cccc(F)c1`: “inactive”; `CCC[C@H](N)c1nc2cc(Cl)c(Cl)cc2n1Cc1cccc(F)c1`: “inactive”. Same read-out and setting: next, `CCC(C)[C@H](N)c1nc2cc(C(F)(F)F)ccc2n1Cc1cccc(OC)c1` (some centres not stated): “inactive”; `CCC(C)[C@H](N)c1nc2cc(Cl)c(Cl)cc2n1Cc1cccc(C)c1` (some centres not stated): “inactive”. Regarding `CC(C)(N)c1nc2cc(C(F)(F)F)ccc2n1Cc1ccc(Cl)cc1`, in the assay on Candida albicans [1], the inhibition entry is “inactive”.

Regarding `Cc1cccc(Cn2c(C(C)(C)N)nc3ccccc32)c1`, the inhibition result with Candida albicans [1] was “inactive”. Same read-out and setting: next, `CC(C)C[C@H](N)c1nc2cc(Cl)c(Cl)cc2n1Cc1ccc(Cl)cc1`: “inactive”; `CCC[C@H](N)c1nc2cc(C(F)(F)F)ccc2n1Cc1cccc(OC)c1`: “inactive”; `COc1cccc(Cn2c([C@@H](N)CC(C)C)nc3ccccc32)c1`: “inactive”. Take `CCC(C)[C@H](N)c1nc2cc(Cl)c(Cl)cc2n1Cc1ccc(Cl)cc1` (some centres not stated): the inhibition entry with Candida albicans [1] was “inactive”. On to `C[C@H](N)c1nc2cc(Cl)c(Cl)cc2n1Cc1ccc(Cl)cc1`, for which the inhibition entry with Candida albicans [1] is “inactive”. As to `CCC(C)[C@H](N)c1nc2cc(Cl)c(Cl)cc2n1Cc1cccc(OC)c1` (some centres not stated), in the assay on Candida albicans [1], the inhibition result was “inactive”.

For the compound `CCC[C@H](N)c1nc2cc(Cl)c(Cl)cc2n1Cc1cccc(OC)c1`, the inhibition entry in the assay with Candida albicans [1] is “inactive”. For the compound `CC(C)[C@H](N)c1nc2cc(Cl)c(Cl)cc2n1Cc1cccc(F)c1`, in the assay on Candida albicans [1], the inhibition entry was “inactive”. Turning to `CC(C)C[C@H](N)c1nc2cc(C(F)(F)F)ccc2n1Cc1cccc(Cl)c1`, in the assay with Candida albicans [1], the inhibition result was “inactive”. On to `CC(C)(N)c1nc2cc(C(F)(F)F)ccc2n1Cc1cccc(Cl)c1`, for which the inhibition entry in the assay with Candida albicans [1] is “inactive”.

Consider `CC(C)C[C@H](N)c1nc2cc(C(F)(F)F)ccc2n1Cc1cccc(F)c1`, for which the inhibition result in the assay with Candida albicans [1] was “inactive”. The same measure, in the same setting: next, `COc1cccc(Cn2c([C@@H](N)C(C)C)nc3ccccc32)c1`: “inactive”. Same read-out and setting: the same measure for `CC(C)C[C@H](N)c1nc2ccccc2n1Cc1cccc(Cl)c1`: “inactive”; for `CC(C)(N)c1nc2ccccc2n1Cc1cccc(F)c1`: “inactive”.
